Data from article PMC11350598 (JACS Au, 2024).
Read-outs that look alike come from different tables or passages of the source. Marks after values point to notes of the source that are not given here.

What was measured:
[1] = tested on: wild-type (AF) A. ferrooxidans cells; assay: Metal recovery from porphyry molybdenite processing concentrate; format: cell-based; details: for binding during reactions with process concentrate: data not shown; for efficiency of recovery: diluted acidic wastewater from molybdenite processing, pH 1.6
In short: (§1)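 Wild-type *A. ferrooxidans* and strains engineered to (over)express wild-type (AFWP) or mutant (AFMP) ModA/WtpA oxyanion-binding protein (AFE_1498) were each reacted with diluted acidic wastewater from the washing and extraction steps of porphyry molybdenite processing. The wastewater held molybdenum and rhenium as major components, at pH 1.6. Mo and Re recovery efficiency after binding was compared with wild-type cells.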

AFMP cells = assay: as above; format: cell-based, A. ferrooxidans; details: for binding during reactions with process concentrate: data not shown; for efficiency of recovery: diluted acidic wastewater from molybdenite processing
In short: as §1

[2] = tested on: wild-type (AF) A. ferrooxidans cells; format: cell-based; details: for binding capacity: 1 mM mixed metal solution, pH 1.8
[3] = tested on: AFMP (engineered A. ferrooxidans expressing mutant ModA/WtpA); assay: Metal binding by cells in synthetic metal solutions; format: cell-based; details: for binding capacity to other oxyanion metals: Figure S6
[4] = tested on: AFWP (engineered A. ferrooxidans overexpressing wild-type ModA/WtpA); assay: as above; format: cell-based; details: for binding capacity to other oxyanion metals: Figure S6; for binding capacity / fold higher binding capacity compared to wild-type cells: pH 1.8
[5] = cited from earlier work
[6] = tested on: wild-type ModA/WtpA protein (AFE_1498); assay: Metal binding in vitro by purified protein; parameters: species or system A. ferrooxidans; details: pH 1.8, 1:1 molar ratio
In short: (§2)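 Purified polyHis-tagged protein (Ni-NTA resin, then size exclusion chromatography; about 35 kDa on SDS-PAGE). It was incubated 1 h at pH 1.8 with a solution of one oxyanion: molybdate, tungstate, chromate or perrhenate. Binding efficiency was taken after the incubation. Error bars are one standard deviation, and p < 0.05 versus wild-type protein for the same metal.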

[7] = tested on: mutant (G9C/A166C) ModA/WtpA protein; assay: Metal binding in vitro by purified protein; parameters: species or system A. ferrooxidans; details: pH 1.8, 1:1 molar ratio
In short: as §2

mutant ModA/WtpA protein = assay: Quenching of intrinsic tryptophan fluorescence, Langmuir isotherm fit; format: binding, A. ferrooxidans; details: pH 1.8; for Kd: read-out: dissociation constant, mutant protein
In short: (§3)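 Purified polyHis-tagged protein (Ni-NTA resin, then size exclusion chromatography) at a fixed amount, titrated at pH 1.8 with varying initial concentrations of molybdate, tungstate, chromate or perrhenate. Significance was p < 0.05 versus wild-type protein for the same metal.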

[8] = target: wild-type ModA/WtpA protein; assay: as above; format: binding, A. ferrooxidans; details: read-out: dissociation constant, pH 1.8
In short: as §3

AFWP cells = assay: Metal recovery from porphyry molybdenite processing concentrate; format: cell-based, A. ferrooxidans; details: pH 1.6; for efficiency of recovery: diluted acidic wastewater from molybdenite processing
In short: as §1

[9] = 1 mM mixed metal solution, pH 1.8
[10] = 1 mM pure metal solution, pH 1.8
[11] = diluted process concentrate, pH 1.6

## [As] [arsenic]
[1]
  binding during reactions with process concentrate: nonspecific binding
AFMP cells
  binding during reactions with process concentrate: nonspecific binding

## O=[As][O-].[Na+] [arsenite]
[2]
  binding capacity to other oxyanion metals: did not show significant binding capacity
[3]
  binding capacity to other oxyanion metals: did not show significant binding capacity
[4]
  binding capacity to other oxyanion metals: did not show significant binding capacity

## [O]=[Cr](=[O])([O-])[O-] [chromate]
[5]; ref [4],[47]
  pKa: 6.5
[6]
  binding efficiency (bound): nearly all
[7]
  binding efficiency (bound): nearly all
[2]; wild-type AF
  binding capacity: 0.03 fg/cell
[3]; [9]
  binding capacity: 0.07 fg/cell
[3]; [10]
  binding capacity: 0.6 fg/cell
  fold higher binding capacity compared to wild-type cells: 1.3 fold
[4]; 1 mM mixed metal solution
  binding capacity: 0.06 fg/cell
[4]; 1 mM pure metal solution
  binding capacity: 0.6 fg/cell
  fold higher binding capacity compared to wild-type cells: 1.3 fold
Mutant ModA/WtpA protein
  Kd: 0.48 ± 0.07 µM
[8]
  Kd: 0.5 ± 0.11 µM

## [Fe+2] [iron]
[6]
  binding efficiency (bound): 1.7 ± 0.3%
[7]
  binding efficiency (bound): 1.3 ± 0.5%
[2]; wild-type AF
  binding capacity: 0.04 fg/cell
[3]; [9]
  binding capacity: 0.04 fg/cell
[4]; 1 mM mixed metal solution
  binding capacity: 0.04 fg/cell

## [O]=[Mo](=[O])([O-])[O-] [molybdate]
[5]; ref [4],[47]
  pKa: 3.8
[6]
  binding efficiency (bound): nearly all
[7]
  binding efficiency (bound): nearly all
[2]; wild-type AF
  binding capacity: 3.6 fg/cell
[3]; [9]
  binding capacity: 8.4 fg/cell
[3]; [10]
  binding capacity: 18 fg/cell
  fold higher binding capacity compared to wild-type cells: 1.4 fold
[1]
  efficiency of recovery: 6.0 ± 0.1%
[4]; 1 mM mixed metal solution
  binding capacity: 5.9 fg/cell
[4]; 1 mM pure metal solution
  binding capacity: 18 fg/cell
  fold higher binding capacity compared to wild-type cells: 1.4 fold
AFMP cells; pH 1.6
  efficiency of recovery: 12 ± 1%
AFMP cells; [11]
  fold more recovered compared to wild-type AF cells: 2 fold
Mutant ModA/WtpA protein
  fold lower Kd (higher affinity) of mutant protein than wild-type protein: 2 fold
  Kd: 0.15 ± 0.01 µM
AFWP cells
  efficiency of recovery: 12 ± 1%
AFWP cells; diluted process concentrate
  fold more recovered compared to wild-type AF cells: 2 fold
[8]
  Kd: 0.32 ± 0.03 µM

## [O]=[Re](=[O])(=[O])[O-] [perrhenate]
[5]; ref [47]
  pKa: −1.25
[6]
  binding efficiency (bound): 1.4%
[7]
  binding efficiency (bound): 93%
[3]; [9]
  fold higher binding capacity than wild-type AF and AFWP cells: 2.7 fold
[3]; [10]
  binding capacity: 1.3 fg/cell
  fold higher binding capacity compared to AFWP cells: 2 fold
  fold higher binding capacity compared to wild-type cells: 5 fold
[1]
  efficiency of recovery: 1.7 ± 0.1%
AFMP cells; pH 1.6
  efficiency of recovery: 5.7 ± 0.1%*^,**
AFMP cells; [11]
  fold more recovered than wild-type and AFWP cells: 3 fold
Mutant ModA/WtpA protein
  fold lower Kd (higher affinity) of mutant protein than wild-type protein: 6 fold
  Kd: 0.16 ± 0.03 µM
AFWP cells
  efficiency of recovery: 1.9 ± 0.2%*^,**
[8]
  Kd: 1 ± 0.1 µM

## [Se] [selenium]
[1]
  binding during reactions with process concentrate: nonspecific binding
AFMP cells
  binding during reactions with process concentrate: nonspecific binding

## [O]=[W](=[O])([O-])[O-] [tungstate]
[5]; ref [4],[47]
  pKa: 6.7
[6]
  binding efficiency (bound): nearly all
[7]
  binding efficiency (bound): nearly all
[3]; [9]
  binding capacity: 0.04 fg/cell
[3]; [10]
  binding capacity: 0.24 fg/cell
  fold higher binding capacity compared to wild-type cells: 2 fold
[4]; 1 mM mixed metal solution
  binding capacity: 0.02 fg/cell
[4]; 1 mM pure metal solution
  binding capacity: 0.23 fg/cell
  fold higher binding capacity compared to wild-type cells: 2 fold
Mutant ModA/WtpA protein
  Kd: 0.36 ± 0.06 µM
[8]
  Kd: 0.49 ± 0.11 µM

## phosphate
[2]; wild-type AF, Figure S6
  binding capacity to other oxyanion metals: did not show significant binding capacity
[3]
  binding capacity to other oxyanion metals: did not show significant binding capacity
[4]
  binding capacity to other oxyanion metals: did not show significant binding capacity
